According to ChEMBL document CHEMBL4000151, “Potent Small Agonists of Protease Activated Receptor 2” (ACS Med Chem Lett, 2016):
Activity calls are given as the source filed them. No cut-off for these calls is given here. Non-standard residues stand in square brackets, D forms with d. Residues, ends and D or L forms follow the SMILES beside them. ξ: configuration not given here. *: point of attachment. Isoxazole(5-carbonyl) = O=C(c1ccno1)*; ξCha = NC(CC1CCCCC1)C(=O)O; ξChg = NC(C(=O)O)C1CCCCC1; Orn = NCCC[C@H](N)C(=O)O; 2Furoyl = O=C(c1ccco1)*

Assays:
[1] = target: T1, Proteinase-activated receptor 2 (Homo sapiens, UniProt P55085); experiment: Agonist activity at human PAR2 expressed in CHO cells assessed as induction of intracellular calcium release measured for 300 secs by Fluo-3 AM dye-based fluorescence assay; assay type: functional, cell-based
T1 sequence (P55085 whole entry): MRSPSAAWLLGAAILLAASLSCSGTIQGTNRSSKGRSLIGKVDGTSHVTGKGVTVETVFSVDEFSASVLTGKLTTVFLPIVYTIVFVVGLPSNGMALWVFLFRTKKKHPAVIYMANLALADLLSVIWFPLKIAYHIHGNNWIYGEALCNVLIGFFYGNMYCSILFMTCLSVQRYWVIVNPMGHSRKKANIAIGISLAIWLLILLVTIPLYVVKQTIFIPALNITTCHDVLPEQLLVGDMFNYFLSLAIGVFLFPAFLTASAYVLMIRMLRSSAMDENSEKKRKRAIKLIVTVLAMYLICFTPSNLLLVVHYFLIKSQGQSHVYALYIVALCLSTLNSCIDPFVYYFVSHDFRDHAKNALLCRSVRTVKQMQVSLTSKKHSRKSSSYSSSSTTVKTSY
Method in brief: (§1)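 CHO cells stably expressing human PAR2 (wild-type or point mutant), or untransfected CHO cells, plated ~5 × 10^4/well overnight at 37 °C. Loaded 1 h at 37 °C with 4 μM Fluo-3 AM in HBSS with 1% FBS, then washed into HBSS with 2.5 mM probenecid and 20 mM HEPES, pH 7.4. Compound added over a concentration range.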

[2] = test system: CHO; experiment: Induction of intracellular calcium release in PAR2 deficient CHO cells at 100 uM measured for 300 secs by Fluo-3 AM dye-based fluorescence assay; assay type: functional, cell-based; details: Cricetulus griseus
Method in brief: as §1, with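 “range. Ca2+ read 300 s (ex 495/em 520 nm); duplicates; normalized to calcimycin; EC50 from nonlinear regression.” for “range.”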

[3] = test system: Plasma; experiment: Metabolic stability in rat plasma at 1 uM at pH 7.4 after 4 hrs by UPLC-MS analysis; assay type: ADME, cell-free; details: pH 7.4, 4 h
Method in brief: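 Compound from DMSO stock added to a 1:1 mixture of PBS and rat plasma at 37 °C, 1 μM initial. Aliquots taken at 0 to 240 min and quenched in MeCN, then centrifuged. Supernatant analysed by UPLC-MS as % of t = 0 peak area; n = 3.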

[4] = target: Proteinase-activated receptor 2 (Homo sapiens) (UniProt P55085); experiment: Agonist activity at PAR2 in human PC3 cells assessed as induction of intracellular calcium release at 25 uM of first compound treatment followed by 100 uM of second compound treatment by Fluo-3 AM dye based fluorescence assay; assay type: functional, cell-based
[5] = target: Proteinase-activated receptor 2 (Homo sapiens) (UniProt P55085); experiment: Agonist activity at PAR2 in human MDA-MB-231 cells assessed as induction of chemotaxis at 100 nM incubated for 24 hrs cells preincubated with PAR2 antibody SAM11 prior to test compound addition by transwell migration assay; assay type: cell-based
Method in brief: (§2)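 MDA-MB-231 cells lifted non-enzymatically into serum-free L-15 with 0.1% BSA and seeded at 2.5 × 10^5/insert on collagen-coated 5 μm transwell membranes, 3 h at 37 °C. Agonist at 100 nM placed in the bottom chamber for 24 h; SAM11 anti-PAR2 antibody (1 μg/mL) preincubated 30 min where used. Migrated cells stained with crystal violet and counted; chemotactic index = agonist/random migration.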

[6] = target: Proteinase-activated receptor 2 (Homo sapiens) (UniProt P55085); experiment: Agonist activity at PAR2 in human MDA-MB-231 cells assessed as induction of chemotaxis at 100 nM incubated for 24 hrs by transwell migration assay; assay type: cell-based; method in brief: as §2

| Compound | EC50 [1] [nM] | Activity [2] | also measured |
| --- | --- | --- | --- |
| H-SLIGKV-NH2 | 3000 |  |  |
| NC(=O)[C@@H](NC(=O)[C@H](CC1CCCCC1)NC(=O)c1ccno1)C1CCCCC1 |  | inactive | Stability [3]: Stable |
| CC[C@H](C)[C@H](NC(=O)[C@H](CC(C)C)NC(=O)c1ccco1)C(=O)NCC(=O)N[C@@H](CCCN=C(N)N)C(=O)N[C@@H](CC(C)C)C(=O)N[C@@H](CCCN)C(N)=O (2Furoyl-LIGRL[Orn]-NH2) | 300 |  |  |
| CC[C@H](C)[C@H](NC(=O)[C@H](CC(C)C)NC(=O)c1ccco1)C(=O)NCC(=O)N[C@@H](CCCNC(=N)N)C(=O)N[C@@H](CC(C)C)C(=O)N[C@@H](CCCN)C(N)=O (2Furoyl-LIGRL[Orn]-NH2) |  | inactive | Activity [4]: inactive; Activity [5]: inactive; Activity [6]: Active |
| CC[C@H](C)[C@H](NC(=O)C(CC1CCCCC1)NC(=O)c1ccno1)C(=O)NCC(=O)N[C@@H](CCCNC(=N)N)C(=O)N[C@@H](CC(C)C)C(N)=O (stereo not given in full) ({Isoxazole(5-carbonyl)}-[ξCha]IGRL-NH2) | 200 |  |  |
| CC(C)C[C@H](NC(=O)[C@H](CCCNC(=N)N)NC(=O)CNC(=O)C(NC(=O)C(CC1CCCCC1)NC(=O)c1ccno1)C1CCCCC1)C(N)=O (stereo not given in full) ({Isoxazole(5-carbonyl)}-[ξCha][ξChg]GRL-NH2) | 80 |  |  |
